The values that follow come from ChEMBL document CHEMBL1149110, “Identification of 2-[2-[2-(5-bromo-2- methoxyphenyl)-ethyl]-3-fluorophenyl]-4,5-dihydro-1H-imidazole (ML00253764), a small molecule melanocortin 4 receptor antagonist that effectively reduces tumor-induced weight loss in a mouse model” (J Med Chem, 2004).

SMILES strings stand for the structures.

The target in experiment [1] is Melanocortin receptor 4 (Mus musculus, UniProt P56450). Briefly: Competition binding affinity at mice melanocortin 4 receptor using [125I][NDP]-R-MSH as radioligand in a membrane filtration assay. Format: cell membranes. The method in brief: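 Membrane filtration competition binding at MC4R with 125I-[NDP]-α-MSH as radioligand. Values are averages of at least three measurements, reported ± SD.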

For experiment [2], the species on record is Mus musculus. Briefly: Functional antagonism measured by inhibition of cAMP production induced by [NDP]-R-MSH in a whole cell assay in mice. The method in brief: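 Whole-cell functional assay measuring inhibition of cAMP production stimulated by [NDP]-α-MSH. Values are averages of at least three measurements, reported ± SD.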

Sequence of Melanocortin receptor 4 (P56450 whole entry): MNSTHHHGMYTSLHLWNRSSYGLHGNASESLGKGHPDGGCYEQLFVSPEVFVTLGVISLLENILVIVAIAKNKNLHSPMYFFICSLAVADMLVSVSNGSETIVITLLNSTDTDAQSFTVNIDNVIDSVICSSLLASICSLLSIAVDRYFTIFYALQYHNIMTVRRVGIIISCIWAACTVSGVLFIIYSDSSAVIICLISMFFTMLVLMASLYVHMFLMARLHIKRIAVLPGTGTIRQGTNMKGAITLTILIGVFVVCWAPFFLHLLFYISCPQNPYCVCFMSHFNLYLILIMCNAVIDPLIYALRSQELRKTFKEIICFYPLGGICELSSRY

For orientation: Ki means a measure of affinity in units of concentration, obtained from inhibition or displacement. A low value points to higher affinity. In experiment [1], `Clc1cc(CSc2ccccc2C2=NCCCN2)c(Cl)s1` gave a Ki of 2200 nM.

With `Fc1cccc(F)c1CSc1ccccc1C1=NCCCN1`, the affinity in experiment [1], expressed as Ki, was 15800 nM.

Broadly, the IC50 is the concentration that inhibits the measured activity by half. Low readings indicate greater potency, high ones weaker potency. `COc1ccc(Br)cc1CCc1ccccc1C1=NCCCN1` gave a Ki in experiment [1] of 220 nM. This compound also returned an IC50 in experiment [2] of 280 nM.

With `COc1ccc(Br)cc1CCc1c(F)cccc1C1=NCCN1`, in experiment [1], the Ki came out at 160 nM.

As for `Fc1cccc(Cl)c1CSc1ccccc1C1=NCCCN1`, in experiment [1], the Ki is 2700 nM.

On to `COc1ccc(Br)cc1CSc1ccccc1C1=NCCCN1`, for which, in experiment [1], the Ki is 67 nM. In addition, the IC50 in experiment [2] amounted to 270 nM.

In experiment [1], `COc1ccc(Br)cc1CCc1ccccc1C1=NCCN1` returned a Ki of 39 nM. For the same compound, in experiment [2], 450 nM corresponded to half-maximal inhibition (IC50).
